Structures are written as SMILES.

Series [1] concerns Mus musculus. The series is described as follows: Gastrointestinal toxicity in Swiss albino mouse assessed as ulcerogenic effect at 100 mg/kg, po. Type of series: organism-based. Also noted: dose 100 mg/kg, route oral. The conditions noted are these: in vivo. The essentials: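 Male Swiss albino mice (20–25 g), food withdrawn one day before with water allowed, at least six per group. Dosed orally as a suspension in distilled water with 0.5% CMC; controls got vehicle. Taken from the p-benzoquinone writhing test (i.p. 2.5% PBQ 60 min post-dose), then killed under deep ether anesthesia. Stomachs were opened along the great curvature and checked under a dissecting microscope for lesions or bleeding; scored as ulcerated/total animals.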

Series [2] relates to Mus musculus. The series is described as follows: Analgesic activity in Swiss albino mouse assessed as inhibition of para-benzoquinone-induced abdominal writhing response at 100 mg/kg, po administered 60 mins prior to para-benzoquinone challenge measured after 15 mins. It is filed as functional, Abdomen. Also noted: scale not given: the % may be the effect or the level left. In a few lines: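 Male Swiss albino mice (20–25 g) were fasted overnight with water allowed, at least 6 per group. Oral dosing used a 0.5% CMC suspension, and vehicle was given to controls. Then 0.1 ml/10 g of 2.5% (v/v) p-benzoquinone was injected i.p. Writhings were counted for 15 min, starting 5 min after injection. Inhibition is expressed as % of control, mean ± SEM, ANOVA/Student–Newman–Keuls.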

The subject of series [3] is Mus musculus. The series is described as follows: Antiinflammatory activity in Swiss albino mouse assessed as inhibition of carrageenan-induced paw edema at 10 mg/kg, po administered before 60 mins of carrageenan-challenge measured after 90 mins. It is filed as functional. The essentials: (§1)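 Fasted male Swiss albino mice (20–25 g), n≥6, were dosed orally in 0.5% CMC suspension, with vehicle for controls. Carrageenan (0.5 mg/25 μl in saline) was injected subplantar into the right hind paw and saline into the left. The right–left footpad thickness difference was measured by dial caliper every 90 min over 6 h. Inhibition was calculated versus control, mean ± SEM.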
(The carrageenan paw model is a standard test of acute inflammation.)

Series [4] deals with Mus musculus. The series is described as follows: Antiinflammatory activity in Swiss albino mouse assessed as inhibition of carrageenan-induced paw edema at 10 mg/kg, po administered before 60 mins of carrageenan-challenge measured after 360 mins. Type of series: functional. The essentials: as §1
Series [5] has as its system Mus musculus. The series is described as follows: Antiinflammatory activity in Swiss albino mouse assessed as inhibition of carrageenan-induced paw edema at 10 mg/kg, po administered before 60 mins of carrageenan-challenge measured after 270 mins. Type of series: functional. In a few lines:
as §1

The subject of series [6] is Mus musculus. The series is described as follows: Antiinflammatory activity in Swiss albino mouse assessed as inhibition of carrageenan-induced paw edema at 10 mg/kg, po administered before 60 mins of carrageenan-challenge measured after 180 mins. It is filed as functional. The essentials:
as §1

For the molecule `Cc1ccc(/C=N/NC(=O)Cn2nc(N3CCN(c4cccc(Cl)c4)CC3)ccc2=O)cc1`, in series [1], the Activity result is “Non-toxic”.

Take `COc1ccc(/C=N/NC(=O)Cn2nc(N3CCN(c4ccc(Cl)cc4)CC3)ccc2=O)cc1`: in series [1], the Activity result is recorded as “Non-toxic”.

Take `COc1ccc(/C=N/NC(=O)Cn2nc(N3CCN(c4ccccn4)CC3)ccc2=O)cc1`: the Activity entry in series [1] is “Non-toxic”.

As for `COc1ccc(/C=N/NC(=O)Cn2nc(N3CCN(c4cccc(Cl)c4)CC3)ccc2=O)cc1`, the Activity result in series [1] was “Non-toxic”.

As to `Cc1ccc(/C=N/NC(=O)Cn2nc(N3CCN(c4ccccn4)CC3)ccc2=O)cc1`, the Activity entry in series [1] was “Non-toxic”.

Regarding `Cc1ccc(/C=N/NC(=O)Cn2nc(N3CCN(c4ccc(Cl)cc4)CC3)ccc2=O)cc1`, in series [1], the Activity entry is recorded as “Non-toxic”.

On to `CC(=O)Oc1ccccc1C(=O)O` [ASPIRIN], for which the Activity entry in series [1] is listed as “Toxic”; in series [2] it was 48.7%.

One may read the inhibition in vivo as how much of the control response was suppressed. Consider `COc1ccc2c(c1)c(CC(=O)O)c(C)n2C(=O)c1ccc(Cl)cc1` [INDOMETHACIN], for which the inhibition in vivo at 10 mg/kg in series [3] came out at 34.4%; in series [4], 40.4%; in series [5] it was 37.4%; in series [6] it was 32.8%. In series [1], the Activity result is recorded as “Toxic”.

The values above are taken from ChEMBL document CHEMBL1153644, “Synthesis and analgesic and anti-inflammatory activities 6-substituted-3(2H)-pyridazinone-2-acetyl-2-(p-substituted/nonsubstituted benzal)hydrazone derivatives” (Eur J Med Chem, 2009).
